In article PMC7848789 (SLAS discovery : advancing life sciences R & D, 2019):
Like-named read-outs stand apart in the source and are kept apart here. Where a SMILES comes first, the peptide text is derived from it.

Columns and labels:
[1] = target: Recombinant human HDAC1 enzyme (Homo sapiens, UniProt Q13547); test: HDAC-Glo I/II enzymatic assay; type: biochemical; settings: for Activity outcome in HDAC1 enzymatic HDAC-Glo I/II assay: qHTS, 11 concentrations, active = CRC class 1 and 2 and AUC>100; for Emax: read-out: % Efficacy, HDAC-Glo: HDAC1
[2] = tested on: HDAC class I and II activity in HEK293T cells; test: HDAC-Glo I/II cellular assay in HEK293T cells; type: cell-based; settings: qHTS, 1 hour, active = CRC class 1 and 2 and AUC>100
HDAC1–86b = HDAC1–86b (Homo sapiens, UniProt Q13547); test: HDAC1-86b SplitLuc CETSA in HEK293T cells; type: binding; settings: for Activity outcome in SplitLuc CETSA (thermal stabilization of HDAC1–86b): 49°C, active = CRC class 1 and 2 and AUC>50; for Average IC50 ± SD (% Efficacy), SplitLuc CETSA: HEK293T: thermal stabilization at 49°C, n=2
[3] = target: HDAC1-NanoLuc fusion protein (Homo sapiens, UniProt Q13547); test: HDAC1 NanoBRET target engagement assay in HEK293T cells; type: binding; settings: for Average IC50 ± SD, NanoBRET: HEK293T: n=2; for Average IC50 ± SD, NanoBRET: HEK293T / Activity outcome in NanoBRET (HDAC1 engagement, displacement of SAHA tracer): HEK293T; for Activity outcome in NanoBRET (HDAC1 engagement, displacement of SAHA tracer): 28.9 μM to 0.49 nM, active = CRC class 1 and 2 and AUC>100; for Emax: read-out: % Efficacy, NanoBRET: HEK293T
HEK293T cells = test: CellTiter-Glo acute cell death counterscreen; type: cell-based; settings: 1 hour; at the highest concentration tested of 45.8 μM
[4] = tested on: HDAC class I and II activity in HeLa cells; test: HDAC-Glo I/II cellular assay in HeLa cells; type: cell-based; settings: qHTS; 1 hour; active = CRC class 1 and 2 and AUC>100
[5] = Fluorescence counterscreen; type: physicochemical; settings: excited at 450 nm, emission 500–750 nm; 610 nm channel of NanoBRET
Method in brief: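 Cell-free scan: test compound pinned into wells of growth medium alone (final DMSO 0.28 %), no cells or tracer added. Wells excited at 450 nm and emission read every 10 nm across 500–750 nm to build a full spectrum, flagging intrinsic fluorescence near the 610 nm NanoBRET acceptor channel.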

isolated HDAC1 = settings: read-out: reported IC50 against isolated HDAC1; cited from earlier work

Chain of HDAC1-NanoLuc fusion protein (Q13547 whole entry, the tested form may be a part): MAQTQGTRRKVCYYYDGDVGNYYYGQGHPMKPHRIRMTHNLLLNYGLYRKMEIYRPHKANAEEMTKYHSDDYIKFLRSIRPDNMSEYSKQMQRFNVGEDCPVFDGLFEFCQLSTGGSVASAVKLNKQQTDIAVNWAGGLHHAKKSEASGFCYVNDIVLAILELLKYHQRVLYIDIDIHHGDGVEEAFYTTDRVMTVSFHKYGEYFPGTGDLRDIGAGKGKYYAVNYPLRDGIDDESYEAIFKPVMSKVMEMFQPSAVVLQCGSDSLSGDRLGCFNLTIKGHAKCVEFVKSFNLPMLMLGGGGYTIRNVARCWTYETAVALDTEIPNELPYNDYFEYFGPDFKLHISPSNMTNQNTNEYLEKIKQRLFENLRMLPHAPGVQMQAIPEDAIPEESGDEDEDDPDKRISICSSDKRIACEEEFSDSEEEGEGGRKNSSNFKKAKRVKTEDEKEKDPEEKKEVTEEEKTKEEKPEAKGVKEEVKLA
Chain of HDAC1–86b (Q13547 whole entry, the tested form may be a part): as above
Chain of Recombinant human HDAC1 enzyme (Q13547 whole entry): as the sequence (Q13547 whole entry, the tested form may be a part) above

Row | SMILES | Activity outcome in HDAC1 enzymatic HDAC-Glo I/II assay [1] | IC50 [1] [nM] | Emax [1] [%] | Activity outcome in HEK293T cellular HDAC-Glo I/II assay [2] | other results
1 | NC(=O)c1cccc2[nH]c(-c3ccc([C@@H]4CCCN4)cc3F)nc12 [A-966492] | active |  |  |  | 
2 | Cn1cc(C(=O)Cc2ccccc2)cc1/C=C/C(=O)NO [APHA Compound 8] | active |  |  | either inactive or did not pass the activity cutoff | 
3 | CCCSc1ccc2nc(NC(=O)OC)[nH]c2c1 [Albendazole] |  | 7700 ± 800 | 93 |  | 
4 | CCC(=O)CCCCC[C@@H]1NC(=O)[C@H]2CCCCN2C(=O)[C@H]([C@@H](C)CC)NC(=O)[C@H](Cc2cn(OC)c3ccccc23)NC1=O [Apicidin] | most potent |  |  | most potent | Activity outcome in SplitLuc CETSA (thermal stabilization of HDAC1–86b) (HDAC1–86b): most potent
5 | CNC(=O)c1ccccc1Sc1ccc2c(/C=C/c3ccccn3)n[nH]c2c1 [Axitinib] |  | 3000 ± 200 | 90 |  | Average IC50 ± SD (% Efficacy), SplitLuc CETSA: HEK293T (HDAC1–86b): Inactive; Average IC50 ± SD, NanoBRET: HEK293T [3]: Inactive
6 | COc1ccc(-c2nc(N3CCOCC3)c3sc(CN(C)c4ncc(C(=O)NO)cn4)cc3n2)cn1 [CUDC-907] | most potent |  |  | most potent | Activity outcome in SplitLuc CETSA (thermal stabilization of HDAC1–86b) (HDAC1–86b): most potent
7 | CN(C)C(=O)COC(=O)Cc1ccc(OC(=O)c2ccc(NC(=N)N)cc2)cc1 [Camostat] |  | 1100 ± 100 | 95 |  | Average IC50 ± SD (% Efficacy), SplitLuc CETSA: HEK293T (HDAC1–86b): Inactive; IC50 [3]: 8.2 ± 1.4 µM; Activity outcome in NanoBRET (HDAC1 engagement, displacement of SAHA tracer) [3]: weakly engage HDAC1; Emax [3]: 90%
8 | CCS(=O)(=O)N1CCN(c2ccc(Nc3ncc(C(N)=O)c(NC4CC4)n3)cc2)CC1 [Cerdulatinib] |  |  |  |  | Acute effect on HEK293T cell viability (CellTiter-Glo) (HEK293T cells): reduced HEK293T cell viability
9 | O=C(/C=C/c1ccc(CN(CCO)CCc2c[nH]c3ccccc23)cc1)NO [Dacinostat] |  |  |  | most potent | 
10 | Nc1ccc2c(c1)CN1C(=O)c3ccccc3C1=N2 [Daniquidone] |  | 2100 ± 600 | 92 |  | Intrinsic fluorescence [5]: fluorescence over the 500–750 nm range
11 | O=S(=O)(O)c1ccc2[nH]c(-c3ccccc3)nc2c1 [Ensulizole] |  | 2400 ± 300 | 99 |  | 
12 | CCCCN(Cc1ccc(C(=O)NO)cc1)C(=O)Nc1ccccc1 [Nexturastat A] |  |  |  |  | Activity outcome in NanoBRET (HDAC1 engagement, displacement of SAHA tracer) [3]: engagement
13 | O=C(CCCCCCC(=O)Nc1cccnc1)NO [Pyroximide] |  |  |  | inactive | 
14 | O=C(Nc1cccc(Cl)c1)Nc1ncc(CCNc2ncnc3ccsc23)s1 [SNS-314] |  |  |  |  | Acute effect on HEK293T cell viability (CellTiter-Glo) (HEK293T cells): acute cell death; IC50 [3]: 0.549 µM; Activity outcome in NanoBRET (HDAC1 engagement, displacement of SAHA tracer) [3]: engagement
15 | Cc1ccc(NC(=O)CCCCCC(=O)Nc2ccccc2N)cc1 [TC-H-106] | active |  |  | relatively weak activity (below the activity cutoff) | Activity outcome in HEK293T cellular HDAC-Glo I/II assay ([2]; listed as TC-H 106): either inactive or did not pass the activity cutoff; Activity outcome in HeLa cellular HDAC-Glo I/II assay [4]: relatively weak activity (below the activity cutoff)
16 | O=C(CCCCC[C@@H]1NC(=O)[C@H]2CCCCN2C(=O)[C@H](Cc2ccccc2)NC(=O)[C@H](Cc2ccccc2)NC1=O)C1CO1 (some centres unmarked) [Trapoxin A] (HELM PEPTIDE1{F.F.[O=C([C@H]1CCCCN1[*:1])[*:2]].[O=C(CCCCC[C@H](N[*:1])C(=O)[*:2])C1CO1]}$PEPTIDE1,PEPTIDE1,1:R1-4:R2$$$V2.0) | most potent |  |  | most potent | Activity outcome in SplitLuc CETSA (thermal stabilization of HDAC1–86b) (HDAC1–86b): most potent

The next lines start with results.

Row | Activity outcome in HDAC1 enzymatic HDAC-Glo I/II assay [1] | IC50 [1] [nM] | Emax [1] [%] | SMILES | Activity outcome in HEK293T cellular HDAC-Glo I/II assay [2] | other results
17 | active |  |  | Nc1cc(F)ccc1NC(=O)c1ccc(CNC(=O)/C=C/c2cccnc2)cc1 [Chidamide] | relatively weak activity (below the activity cutoff) | Activity outcome in HeLa cellular HDAC-Glo I/II assay [4]: relatively weak activity (below the activity cutoff)
18 | active |  |  | Nc1ccccc1NC(=O)c1ccc(CNC(=O)OCc2cccnc2)cc1 [Entinostat] | relatively weak activity (below the activity cutoff) | Activity outcome in HeLa cellular HDAC-Glo I/II assay [4]: relatively weak activity (below the activity cutoff)
19 | inactive |  |  | O=C(CCCCCCSc1ccc2ccccc2c1)NO [HNHA] | inactive | 
20 | weak activity |  |  | O=C(NO)c1ccc(CC(=O)N(CCO)c2ccccc2)cc1 [HPOB] | weak activity | Activity outcome in SplitLuc CETSA (thermal stabilization of HDAC1–86b) (HDAC1–86b): did not pass the activity cutoff; Activity outcome in NanoBRET (HDAC1 engagement, displacement of SAHA tracer) [3]: did not pass the activity cutoff
21 |  | 3000 ± 200 | 96 | Cc1oncc1C(=O)Nc1ccc(C(F)(F)F)cc1 [Leflunomide] |  | Average IC50 ± SD (% Efficacy), SplitLuc CETSA: HEK293T (HDAC1–86b): Inactive; Average IC50 ± SD, NanoBRET: HEK293T [3]: Inactive
22 | active |  |  | C=C1CN(Cc2ccc(C(=O)Nc3ccccc3N)cc2)C(=O)c2ccccc21 [MI 192] | relatively weak activity (below the activity cutoff) | IC50 ([1]; read-out: IC50 in the enzymatic assay (HDAC1), HDAC-Glo I/II, Epigenetic-Focused collection): 80 nM; IC50 (isolated HDAC1): 4.8 µM; Activity outcome in HeLa cellular HDAC-Glo I/II assay [4]: relatively weak activity (below the activity cutoff); Activity outcome in NanoBRET (HDAC1 engagement, displacement of SAHA tracer) [3]: engage HDAC1 in cells
23 |  | 1300 ± 100 | 97 | N=C(N)c1ccc2cc(OC(=O)c3ccc(N=C(N)N)cc3)ccc2c1 [Nafamostat] |  | Average IC50 ± SD (% Efficacy), SplitLuc CETSA: HEK293T (HDAC1–86b): Inactive; IC50 [3]: 11.8 ± 2.9 µM; Activity outcome in NanoBRET (HDAC1 engagement, displacement of SAHA tracer) [3]: weakly engage HDAC1; Emax [3]: 37%
24 |  | 2800 ± 10 | 99 | O=C(Nc1ccc([N+](=O)[O-])cc1Cl)c1cc(Cl)ccc1O [Niclosamide] |  | Average IC50 ± SD (% Efficacy), SplitLuc CETSA: HEK293T (HDAC1–86b): Inactive; Average IC50 ± SD, NanoBRET: HEK293T [3]: Inactive
25 |  | 5100 ± 300 | 95 | CC(=O)Oc1ccccc1C(=O)Nc1ncc([N+](=O)[O-])s1 [Nitazoxanide] |  | 
26 | inactive |  |  | CC(C)C(=O)SCCCCCCC(=O)Nc1nc(-c2ccccc2)cs1 [PTACH] | showed HDAC inhibition | Activity outcome in NanoBRET (HDAC1 engagement, displacement of SAHA tracer) [3]: engagement
27 | most potent |  |  | Cn1cc(CNCC2CCN(c3ncc(C(=O)NO)cn3)CC2)c2ccccc21 [Quisinostat] | most potent | Activity outcome in SplitLuc CETSA (thermal stabilization of HDAC1–86b) (HDAC1–86b): most potent
28 | active |  |  | COc1cc(OC)c2c(=O)[nH]c(-c3cc(C)c(OCCO)c(C)c3)nc2c1 [RVX-208] |  | 
29 |  | 1500 ± 10 | 95 | Oc1ccc(/C=C/c2cc(O)cc(O)c2)cc1 [Resveratrol] |  | Average IC50 ± SD (% Efficacy), SplitLuc CETSA: HEK293T (HDAC1–86b): Inactive
30 | active |  |  | CC(=O)Nc1ccc(C(=O)Nc2ccccc2N)cc1 [Tacedinaline] |  | Activity outcome in HeLa cellular HDAC-Glo I/II assay [4]: relatively weak activity (below the activity cutoff)
31 |  | 1700 ± 10 | 93 | O=C(Nc1ncc([N+](=O)[O-])s1)c1cccs1 [Tenonitrozole] |  | 
32 |  | 3800 ± 600 | 90 | c1ccc2[nH]c(-c3cscn3)nc2c1 [Thiabendazole] |  | Average IC50 ± SD (% Efficacy), SplitLuc CETSA: HEK293T (HDAC1–86b): Inactive; Average IC50 ± SD, NanoBRET: HEK293T [3]: Inactive
33 | weak activity |  |  | O=C(CCCCCCC(=O)Nc1ccc([C@H]2O[C@@H](CSc3nc(-c4ccccc4)c(-c4ccccc4)o3)C[C@@H](c3ccc(CO)cc3)O2)cc1)NO [Tubacin] | weak activity | Activity outcome in SplitLuc CETSA (thermal stabilization of HDAC1–86b) (HDAC1–86b): did not pass the activity cutoff; Activity outcome in NanoBRET (HDAC1 engagement, displacement of SAHA tracer) [3]: did not pass the activity cutoff
34 | weak activity |  |  | CN1CCc2c(c3ccccc3n2Cc2ccc(C(=O)NO)cc2)C1 [Tubastatin A] | weak activity | Activity outcome in SplitLuc CETSA (thermal stabilization of HDAC1–86b) (HDAC1–86b): inactive; Activity outcome in NanoBRET (HDAC1 engagement, displacement of SAHA tracer) [3]: inactive
35 | weak activity |  |  | CCCCNNC(=O)c1ccc(Br)cc1 [UF 010] | weak activity | Activity outcome in SplitLuc CETSA (thermal stabilization of HDAC1–86b) (HDAC1–86b): did not pass the activity cutoff; Activity outcome in NanoBRET (HDAC1 engagement, displacement of SAHA tracer) [3]: did not pass the activity cutoff
